Assays:
[1] = test system: Mus musculus; assay: Toxicity in nude mouse xenografted with human NCI-H460 cells assessed as decrease in body weight at 10 mg/kg, iv administered every 2 days for 21 days; format: organism-based; design: scale not given: the % may be the effect or the level left; settings: in vivo
Procedure, shortened: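 NCI-H460 lung carcinoma xenografts in nude mice, with intravenous injection every two days over 21 consecutive days (legend: Q3D7). Body weights were recorded across the administration period as a toxicity read-out. Data given as mean ± SD.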

[2] = test system: NCI-H460; assay: Antitumor activity against human NCI-H460 cells xenografted in nude mouse assessed as tumor growth inhibition at 10 mg/kg, iv administered every 2 days for 21 days relative to vehicle-treated control; format: functional; settings: read-out: TGI
Procedure, shortened: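 Nude mice bearing human NCI-H460 lung carcinoma xenografts, dosed by intravenous injection every two days for 21 consecutive days (legend states Q3D7), alongside vehicle controls. Tumor volumes were followed over the dosing period. At the end, tumors were excised and weighed, and inhibitory rates were calculated relative to vehicle. Data given as mean ± SD.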

[3] = Half life in Wistar rat at 5 mg/kg, iv; format: ADME, organism-based; settings: in vivo
Procedure, shortened: (§1)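 Wistar rats, single intravenous dose of 5 mg·kg⁻¹, n=5; plasma concentration–time profile sampled, mean ± SD. Parameters (ke, t1/2, Tmax, Cmax, AUClast, AUC0–∞, Vz, CL, MRT) derived from the plasma curve.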

[4] = test system: NCI-H460; assay: Cytotoxicity against human NCI-H460 cells assessed as decrease in cell viability after 72 hrs by MTT assay; format: functional, cell-based; settings: NCI-H460, 72 h
[5] = Observed clearance in Wistar rat at 5 mg/kg, iv; format: ADME, organism-based; settings: in vivo; procedure, shortened: as §1
[6] = Observed AUC (0 to infinity) in Wistar rat at 5 mg/kg, iv; format: ADME, organism-based; design: dose 5 mg/kg, time infinity, route intravenous; settings: in vivo; procedure, shortened: as §1
[7] = AUClast in Wistar rat at 5 mg/kg, iv; format: ADME, organism-based; design: dose 5 mg/kg, route intravenous, time 0 - last; settings: in vivo; procedure, shortened: as §1
[8] = Cmax in Wistar rat at 5 mg/kg, iv; format: ADME, organism-based; design: dose 5 mg/kg, route intravenous; settings: in vivo; procedure, shortened: as §1
[9] = test system: Jurkat; assay: Cytotoxicity against human Jurkat cells assessed as decrease in cell viability after 72 hrs by MTT assay; format: functional, cell-based
[10] = Metabolic stability in rat liver microsomes assessed as esterase-mediated amide bond hydrolysis at 2 uM measured up to 150 mins by LC-MS/MS analysis; format: ADME; settings: 2.5 h
[11] = Observed apparent volume of distribution in Wistar rat at 5 mg/kg, iv; format: ADME, organism-based; settings: in vivo, read-out: Vz; procedure, shortened: as §1
[12] = Metabolic stability in rat plasma assessed as esterase-mediated amide bond hydrolysis at 1 uM measured up to 100 mins by LC-MS/MS analysis; format: ADME; settings: isolated protein
[13] = Tmax in Wistar rat at 5 mg/kg, iv; format: ADME, organism-based; settings: in vivo; procedure, shortened: as §1
[14] = Elimination rate constant in Wistar rat at 5 mg/kg, iv; format: ADME, organism-based; settings: in vivo; procedure, shortened: as §1
[15] = MRTlast in Wistar rat at 5 mg/kg, iv; format: ADME, organism-based; settings: in vivo; procedure, shortened: as §1
[16] = test system: NCI-H460; assay: Antitumor activity against human NCI-H460 cells xenografted in iv dosed nude mouse assessed as tumor growth inhibition administered every 2 days for 21 days; format: functional, organism-based; settings: tested as the 2H-labelled form
Procedure, shortened: (§2)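 NCI-H460 xenografts in nude mice, dosed intravenously at 3, 6 or 12 mg/kg every two days for 21 consecutive days (Q3D7); docetaxel 10 mg/kg as positive control. Tumor volumes followed, tumors excised and weighed at end of dosing; inhibitory rate calculated versus vehicle group; mean ± SD.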

[17] = test system: NCI-H446; assay: Cytotoxicity against human NCI-H446 cells assessed as decrease in cell viability after 72 hrs by MTT assay; format: functional, cell-based; settings: NCI-H446, 72 h
[18] = Drug uptake in tumor of nude mouse xenografted with human NCI-H460 cells at 3 mg/kg, iv administered every 2 days for 21 days; format: ADME, organism-based, Neoplasm; settings: read-out: Drug uptake
Procedure, shortened: (§3)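 Nude mice bearing NCI-H460 xenografts given compound intravenously at 3, 6 or 12 mg/kg every two days for 21 days. Concentration in excised tumor tissue measured at end of treatment, expressed as ng/g.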

[19] = test system: Mus musculus; assay: Toxicity in nude mouse xenografted with human NCI-H460 cells assessed as decrease in body weight at 3 to 12 mg/kg, iv administered every 2 days for 21 days; format: organism-based; settings: in vivo
Procedure, shortened: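 Nude mice bearing NCI-H460 xenografts dosed intravenously at 3, 6 or 12 mg/kg every two days for 21 days (Q3D7). Body weights recorded over the dosing period; mean ± SD.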

[20] = Drug uptake in tumor of nude mouse xenografted with human NCI-H460 cells at 12 mg/kg, iv administered every 2 days for 21 days; format: ADME, organism-based, Neoplasm; settings: read-out: Drug uptake; procedure, shortened: as §3
[21] = test system: NCI-H460; assay: Antitumor activity against human NCI-H460 cells xenografted in nude mouse assessed as tumor growth inhibition at 3 mg/kg, iv administered every 2 days for 21 days relative to vehicle-treated control; format: functional; settings: read-out: TGI; procedure, shortened: as §2
[22] = test system: NCI-H460; assay: Antitumor activity against human NCI-H460 cells xenografted in nude mouse assessed as tumor growth inhibition at 12 mg/kg, iv administered every 2 days for 21 days relative to vehicle-treated control; format: functional; settings: read-out: TGI; procedure, shortened: as §2
[23] = Drug uptake in tumor of nude mouse xenografted with human NCI-H460 cells at 6 mg/kg, iv administered every 2 days for 21 days; format: ADME, organism-based, Neoplasm; settings: read-out: Drug uptake; procedure, shortened: as §3
[24] = test system: NCI-H460; assay: Antitumor activity against human NCI-H460 cells xenografted in nude mouse assessed as tumor growth inhibition at 6 mg/kg, iv administered every 2 days for 21 days relative to vehicle-treated control; format: functional; settings: read-out: TGI; procedure, shortened: as §2

SMILES	half-life [3]	IC50 [4]	clearance [5]	AUC(0-inf) [6]	AUC(0-t) [7]	Cmax [8]	IC50 [9]	Stability [10]	Vd [11]	Stability [12]	Tmax [13]	k el [14]	MRT last [15]	IC50 [17]	further results
CC(=O)O[C@@]12CO[C@@H]1C[C@H](O)[C@@]1(C)C(=O)[C@H](O)C3=C(C)[C@@H](OC(=O)[C@H](O)[C@@H](NC(=O)OC(C)(C)C)c4ccccc4)C[C@@](O)([C@@H](OC(=O)c4ccccc4)[C@H]21)C3(C)C [DOCETAXEL ANHYDROUS]	–	–	–	–	–	–	–	–	–	–	–	–	–	–	Activity [1]: 18.3%; inhibition in vivo at 10 mg/kg [2]: 40%
CC(C)(C)c1[nH]cnc1/C=c1\[nH]c(=O)/c(=C/c2ccccc2)[nH]c1=O [PLINABULIN]	67.8 min	33.9 nM	121 mL/min/kg	723 ng·h/mL	721 ng·h/mL	5040 ng/mL	3.3 nM	Stable	11.4 L/kg	Stable	1.2 min	0.000189 s⁻¹	0.5 h	44.2 nM	TGI [16]: Dose-dependent effect
[2H]/C(c1nc[nH]c1C(C)(C)C)=c1/[nH]c(=O)/c(=C/c2ccccc2)[nH]c1=O	88.2 min	33.2 nM	58.8 mL/min/kg	1520 ng·h/mL	1520 ng·h/mL	7280 ng/mL	4.3 nM	Stable	7.72 L/kg	Stable	1.2 min	0.000139 s⁻¹	1.68 h	22 nM	concentration at 21 days [18]: 316 ng/g; Activity [19]: Non-Toxic; concentration at 21 days [20]: 2490 ng/g; inhibition in vivo at 3 mg/kg [21]: 28.8%; inhibition in vivo at 12 mg/kg [22]: 48%; concentration at 21 days [23]: 809 ng/g; inhibition in vivo at 6 mg/kg [24]: 44.8%

From ChEMBL document CHEMBL3997832, “Development of MBRI-001, a deuterium-substituted plinabulin derivative as a potent anti-cancer agent” (Bioorg Med Chem Lett, 2017)
